Data reported in publication PMC11865470 (Communications Biology, 2025).

Key:
Assay type in all cases: cell-based
HV1 = molecular target: T1, HV1 (Homo sapiens, UniProt Q96D96); assay: whole-cell patch-clamp, off-target channel, 10 μM compound; conditions: vs 0.1% DMSO
T1 sequence (Q96D96 1-273): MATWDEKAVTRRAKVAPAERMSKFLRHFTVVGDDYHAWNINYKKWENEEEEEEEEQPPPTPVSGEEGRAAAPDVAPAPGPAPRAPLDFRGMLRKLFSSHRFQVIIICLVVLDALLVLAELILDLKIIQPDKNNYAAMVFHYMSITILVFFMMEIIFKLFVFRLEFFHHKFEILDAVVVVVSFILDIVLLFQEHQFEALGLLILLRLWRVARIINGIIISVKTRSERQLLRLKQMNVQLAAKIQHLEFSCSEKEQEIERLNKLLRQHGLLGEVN
Outline: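 HV1 in transfected HEK293T cells, whole-cell. Pipette (mM): 120 CsCl, 100 MES, pH 5.5. Bath (mM): 150 NaCl, 5 KCl, 1 MgCl2, 2 CaCl2, 10 glucose, 100 HEPES, pH 7.2. Bath with 0.1% DMSO applied before 10 μM test compound. Inhibition ratios compared by unpaired t-test, n = 5.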

CaV2.2 = CaV2.2 (Rattus norvegicus, UniProt Q02294); assay: whole-cell patch-clamp, off-target channel, 10 μM compound; conditions: for sensitivity of channel to compound: vs 0.1% DMSO
Outline: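 CaV channels in transfected HEK293T cells, whole-cell. Pipette (mM): 120 CsMeSO3, 2 Mg-ATP, 11 EGTA, 10 HEPES, pH 7.4. Bath (mM): 138 NaCl, 5.6 KCl, 2.6 CaCl2, 20 TEA-Cl, 5 glucose, 5 HEPES, pH 7.4. 0.1% DMSO bath applied before 10 μM test compound. Inhibition ratios compared by unpaired t-test, n = 5.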

mouse Otop3 (mOtop3) = molecular target: T2, mouse Otop3 (mOtop3) (Mus musculus, UniProt Q80UF9); assay: whole-cell patch-clamp, pH 5.5-evoked currents; conditions: 10 μM
T2 sequence (Q80UF9 1-577): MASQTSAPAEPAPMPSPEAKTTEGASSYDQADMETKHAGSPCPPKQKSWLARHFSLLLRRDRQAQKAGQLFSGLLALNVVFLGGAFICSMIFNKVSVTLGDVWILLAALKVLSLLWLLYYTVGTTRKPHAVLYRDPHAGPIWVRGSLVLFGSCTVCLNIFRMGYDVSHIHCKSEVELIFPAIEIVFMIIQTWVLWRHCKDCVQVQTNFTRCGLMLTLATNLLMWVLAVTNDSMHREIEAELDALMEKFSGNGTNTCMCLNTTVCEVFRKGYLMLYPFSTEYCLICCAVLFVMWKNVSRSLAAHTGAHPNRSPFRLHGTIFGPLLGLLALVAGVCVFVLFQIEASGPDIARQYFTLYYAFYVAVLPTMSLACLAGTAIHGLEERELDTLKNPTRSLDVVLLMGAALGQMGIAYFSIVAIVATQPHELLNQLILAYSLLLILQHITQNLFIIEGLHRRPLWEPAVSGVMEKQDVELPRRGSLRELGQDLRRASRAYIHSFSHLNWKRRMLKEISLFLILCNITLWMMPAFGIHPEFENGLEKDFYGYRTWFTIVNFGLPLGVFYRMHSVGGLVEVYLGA
Outline: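 Channel plasmid (2.5 μg) was co-transfected with EGFP plasmid (0.5 μg) using Lipofectamine 2000 into PAC-knockout HEK293T cells. Whole-cell recording 16–24 h after seeding, with Cs-aspartate pipette solution (pH 7.3). Currents evoked by pH 5.5 bath (160 mM NMDG-Cl, 2 mM CaCl2, 10 mM MES); test compound 10 μM.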

KV1.3 = KV1.3 (Homo sapiens, UniProt P22001); assay: whole-cell patch-clamp, off-target channel, 10 μM compound
Outline: (§1)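 KV channels in transiently transfected HEK293T cells, whole-cell. Pipette (mM): 140 KCl, 2.5 MgCl2, 11 EGTA, 10 HEPES, pH 7.4. Bath (mM): 145 NaCl, 2.8 KCl, 2 CaCl2, 1 MgCl2, 10 glucose, 10 HEPES, pH 7.4. 0.1% DMSO bath applied, then 10 μM test compound. DMSO vs compound inhibition ratio compared by unpaired t-test, n = 5.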

NaV1.2 = NaV1.2 (Rattus norvegicus, UniProt P04775); assay: whole-cell patch-clamp, off-target channel, 10 μM compound; conditions: vs 0.1% DMSO
Outline: (§2)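 NaV channels, transiently transfected HEK293T cells, whole-cell, 16–24 h after seeding. Pipette (mM): 140 CsF, 1 EGTA, 10 NaCl, 10 HEPES, pH 7.4. Bath (mM): 140 NaCl, 5 KCl, 2 CaCl2, 1 MgCl2, 10 glucose, 10 HEPES, pH 7.4. Bath with 0.1% DMSO applied before 10 μM test compound. Inhibition ratios compared by unpaired t-test, n = 5.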

NaV1.4 = NaV1.4 (Homo sapiens, UniProt P35499); assay: as above; conditions: for sensitivity of channel to compound: vs 0.1% DMSO
Outline: as §2

KV3.1 = molecular target: T3, KV3.1 (Mus musculus, UniProt P15388); assay: whole-cell patch-clamp, off-target channel, 10 μM compound; conditions: for sensitivity of channel to compound: vs 0.1% DMSO
T3 sequence (P15388 1-585 isoform P15388-3): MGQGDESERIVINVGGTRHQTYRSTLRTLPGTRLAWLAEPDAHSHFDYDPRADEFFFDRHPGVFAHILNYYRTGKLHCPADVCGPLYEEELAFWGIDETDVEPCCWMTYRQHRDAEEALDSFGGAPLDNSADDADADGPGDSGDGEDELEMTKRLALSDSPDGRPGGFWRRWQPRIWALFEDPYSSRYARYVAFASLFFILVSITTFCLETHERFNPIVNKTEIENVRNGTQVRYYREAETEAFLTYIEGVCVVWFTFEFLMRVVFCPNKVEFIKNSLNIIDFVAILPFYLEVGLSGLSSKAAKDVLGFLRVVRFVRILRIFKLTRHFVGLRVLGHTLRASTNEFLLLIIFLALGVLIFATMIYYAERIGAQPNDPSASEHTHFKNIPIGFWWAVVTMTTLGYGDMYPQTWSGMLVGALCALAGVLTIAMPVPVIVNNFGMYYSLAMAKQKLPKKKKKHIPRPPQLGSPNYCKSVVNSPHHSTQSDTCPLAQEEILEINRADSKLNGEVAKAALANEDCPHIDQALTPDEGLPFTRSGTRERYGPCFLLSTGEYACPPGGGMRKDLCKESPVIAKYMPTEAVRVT
Outline: as §1

NaV1.3 = NaV1.3 (Rattus norvegicus, UniProt P08104); assay: whole-cell patch-clamp, off-target channel, 10 μM compound; conditions: vs 0.1% DMSO
Outline: as §2

PAC = PAC (Homo sapiens, UniProt Q9H813); assay: whole-cell patch-clamp, off-target channel, 10 μM compound; conditions: vs 0.1% DMSO
Outline: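 PAC in transfected HEK293T cells, whole-cell. Pipette (mM): 135 CsCl, 1 MgCl2, 2 CaCl2, 10 HEPES, 5 EGTA, 4 Mg-ATP, pH 7.2. NaCl-based bath buffered with 10 mM HEPES (pH 7.3) or 5 mM Na3-citrate (pH 5.5). 0.1% DMSO bath applied before 10 μM test compound. Inhibition ratios compared by unpaired t-test, n = 5.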

NaV1.4, sequence (P35499 whole entry): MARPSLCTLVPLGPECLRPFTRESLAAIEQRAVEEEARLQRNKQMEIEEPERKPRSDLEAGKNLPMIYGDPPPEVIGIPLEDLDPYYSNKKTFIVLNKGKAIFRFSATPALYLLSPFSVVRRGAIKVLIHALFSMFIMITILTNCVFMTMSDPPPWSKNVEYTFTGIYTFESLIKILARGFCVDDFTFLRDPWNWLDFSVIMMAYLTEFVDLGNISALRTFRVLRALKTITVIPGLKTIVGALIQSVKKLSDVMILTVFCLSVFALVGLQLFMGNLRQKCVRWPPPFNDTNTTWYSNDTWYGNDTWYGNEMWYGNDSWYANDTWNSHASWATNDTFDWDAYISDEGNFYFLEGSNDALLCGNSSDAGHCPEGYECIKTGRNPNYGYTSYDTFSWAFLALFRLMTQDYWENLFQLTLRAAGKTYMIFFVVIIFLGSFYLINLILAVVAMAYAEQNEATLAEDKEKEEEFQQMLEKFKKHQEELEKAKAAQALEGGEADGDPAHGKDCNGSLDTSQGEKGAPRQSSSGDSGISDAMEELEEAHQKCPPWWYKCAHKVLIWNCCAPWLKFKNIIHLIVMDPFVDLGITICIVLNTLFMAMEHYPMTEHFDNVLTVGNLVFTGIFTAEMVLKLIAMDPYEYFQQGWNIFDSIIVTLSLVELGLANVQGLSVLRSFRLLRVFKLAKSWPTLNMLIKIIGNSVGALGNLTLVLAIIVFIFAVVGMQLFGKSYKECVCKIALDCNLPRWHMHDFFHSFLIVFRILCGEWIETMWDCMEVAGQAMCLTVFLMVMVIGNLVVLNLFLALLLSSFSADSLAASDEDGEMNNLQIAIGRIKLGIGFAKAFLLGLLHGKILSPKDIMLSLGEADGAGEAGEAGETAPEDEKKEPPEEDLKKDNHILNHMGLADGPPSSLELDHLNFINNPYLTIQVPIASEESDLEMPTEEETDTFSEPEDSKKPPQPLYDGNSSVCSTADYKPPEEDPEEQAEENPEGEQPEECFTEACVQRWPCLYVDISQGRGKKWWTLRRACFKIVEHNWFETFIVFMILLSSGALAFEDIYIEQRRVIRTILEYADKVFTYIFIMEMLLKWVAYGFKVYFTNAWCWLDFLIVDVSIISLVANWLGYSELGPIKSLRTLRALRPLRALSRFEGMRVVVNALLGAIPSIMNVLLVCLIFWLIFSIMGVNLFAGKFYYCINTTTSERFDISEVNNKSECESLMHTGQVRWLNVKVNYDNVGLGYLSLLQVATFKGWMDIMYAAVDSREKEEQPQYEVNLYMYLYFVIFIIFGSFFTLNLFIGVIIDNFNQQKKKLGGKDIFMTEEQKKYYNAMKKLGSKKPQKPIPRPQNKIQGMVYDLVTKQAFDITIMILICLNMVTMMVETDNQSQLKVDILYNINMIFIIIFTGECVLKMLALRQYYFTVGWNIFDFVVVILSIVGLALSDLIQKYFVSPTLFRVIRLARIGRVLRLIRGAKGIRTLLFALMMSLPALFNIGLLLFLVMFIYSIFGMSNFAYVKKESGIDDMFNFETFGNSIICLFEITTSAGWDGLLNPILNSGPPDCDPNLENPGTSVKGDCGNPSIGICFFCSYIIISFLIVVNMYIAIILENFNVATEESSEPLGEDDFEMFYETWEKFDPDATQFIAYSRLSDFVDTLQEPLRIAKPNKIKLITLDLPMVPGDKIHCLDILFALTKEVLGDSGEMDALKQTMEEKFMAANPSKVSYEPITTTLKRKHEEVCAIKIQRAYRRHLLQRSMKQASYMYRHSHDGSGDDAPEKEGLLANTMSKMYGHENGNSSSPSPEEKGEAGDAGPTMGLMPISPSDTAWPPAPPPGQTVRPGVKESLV
NaV1.2, sequence (P04775 whole entry): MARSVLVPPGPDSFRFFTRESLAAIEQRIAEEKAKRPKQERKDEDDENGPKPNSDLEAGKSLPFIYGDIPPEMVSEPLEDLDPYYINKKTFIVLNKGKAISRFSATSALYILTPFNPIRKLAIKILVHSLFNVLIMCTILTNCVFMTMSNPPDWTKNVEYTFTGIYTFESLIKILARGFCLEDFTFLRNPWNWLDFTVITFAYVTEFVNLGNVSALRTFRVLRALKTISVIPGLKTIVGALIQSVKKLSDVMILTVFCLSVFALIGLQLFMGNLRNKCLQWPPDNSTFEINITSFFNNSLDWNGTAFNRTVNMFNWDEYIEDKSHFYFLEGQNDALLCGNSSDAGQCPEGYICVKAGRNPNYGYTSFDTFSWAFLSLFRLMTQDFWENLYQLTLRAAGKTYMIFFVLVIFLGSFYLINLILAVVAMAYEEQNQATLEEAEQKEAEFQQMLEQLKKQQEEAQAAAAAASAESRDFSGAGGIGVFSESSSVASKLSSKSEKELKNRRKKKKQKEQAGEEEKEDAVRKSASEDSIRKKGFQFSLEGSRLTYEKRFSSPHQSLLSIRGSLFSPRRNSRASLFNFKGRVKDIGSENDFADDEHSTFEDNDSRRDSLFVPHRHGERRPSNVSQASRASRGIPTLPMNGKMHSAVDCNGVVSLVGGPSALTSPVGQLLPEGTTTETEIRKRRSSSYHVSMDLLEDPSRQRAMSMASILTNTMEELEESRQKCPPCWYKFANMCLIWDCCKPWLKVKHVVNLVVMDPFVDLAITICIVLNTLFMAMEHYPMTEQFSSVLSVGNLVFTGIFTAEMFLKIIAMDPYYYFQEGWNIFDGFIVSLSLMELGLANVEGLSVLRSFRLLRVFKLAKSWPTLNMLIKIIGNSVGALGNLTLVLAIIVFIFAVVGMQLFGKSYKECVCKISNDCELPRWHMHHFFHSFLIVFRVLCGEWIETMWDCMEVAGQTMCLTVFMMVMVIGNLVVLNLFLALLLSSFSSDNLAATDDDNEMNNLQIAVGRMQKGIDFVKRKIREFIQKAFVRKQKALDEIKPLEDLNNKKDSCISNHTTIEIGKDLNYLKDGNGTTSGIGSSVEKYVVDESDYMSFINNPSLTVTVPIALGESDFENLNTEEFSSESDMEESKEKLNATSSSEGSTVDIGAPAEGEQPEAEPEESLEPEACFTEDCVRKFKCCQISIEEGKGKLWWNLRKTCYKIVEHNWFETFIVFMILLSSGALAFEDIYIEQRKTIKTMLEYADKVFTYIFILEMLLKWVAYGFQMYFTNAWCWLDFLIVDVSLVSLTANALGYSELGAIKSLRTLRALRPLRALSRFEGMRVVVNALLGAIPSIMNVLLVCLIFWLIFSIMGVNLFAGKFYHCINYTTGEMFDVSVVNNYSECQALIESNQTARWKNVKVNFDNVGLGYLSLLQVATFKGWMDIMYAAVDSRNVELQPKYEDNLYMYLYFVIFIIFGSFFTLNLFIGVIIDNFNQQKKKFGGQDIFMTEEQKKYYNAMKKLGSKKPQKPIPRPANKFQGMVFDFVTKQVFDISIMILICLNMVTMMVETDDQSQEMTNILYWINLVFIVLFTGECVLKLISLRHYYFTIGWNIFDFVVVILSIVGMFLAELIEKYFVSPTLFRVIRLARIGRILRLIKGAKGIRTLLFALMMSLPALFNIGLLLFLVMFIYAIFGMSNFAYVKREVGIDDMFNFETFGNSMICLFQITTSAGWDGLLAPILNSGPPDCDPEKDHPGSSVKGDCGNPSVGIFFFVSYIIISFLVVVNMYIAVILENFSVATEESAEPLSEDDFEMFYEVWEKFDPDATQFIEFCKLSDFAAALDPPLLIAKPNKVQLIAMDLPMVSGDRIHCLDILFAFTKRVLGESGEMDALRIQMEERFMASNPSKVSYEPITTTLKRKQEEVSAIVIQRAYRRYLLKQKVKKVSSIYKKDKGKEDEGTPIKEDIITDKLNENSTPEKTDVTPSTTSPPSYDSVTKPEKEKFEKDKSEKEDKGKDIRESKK
PAC, sequence (Q9H813 whole entry): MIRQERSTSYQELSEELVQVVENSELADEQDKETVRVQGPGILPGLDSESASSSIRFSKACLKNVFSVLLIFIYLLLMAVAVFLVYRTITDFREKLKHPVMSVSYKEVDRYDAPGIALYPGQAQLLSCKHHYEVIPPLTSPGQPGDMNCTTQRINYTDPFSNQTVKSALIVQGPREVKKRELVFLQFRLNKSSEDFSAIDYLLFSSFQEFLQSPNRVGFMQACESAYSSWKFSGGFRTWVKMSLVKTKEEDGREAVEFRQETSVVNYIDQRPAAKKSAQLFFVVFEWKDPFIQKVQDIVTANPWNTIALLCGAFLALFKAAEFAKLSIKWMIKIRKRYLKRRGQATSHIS
KV1.3, sequence (P22001 whole entry): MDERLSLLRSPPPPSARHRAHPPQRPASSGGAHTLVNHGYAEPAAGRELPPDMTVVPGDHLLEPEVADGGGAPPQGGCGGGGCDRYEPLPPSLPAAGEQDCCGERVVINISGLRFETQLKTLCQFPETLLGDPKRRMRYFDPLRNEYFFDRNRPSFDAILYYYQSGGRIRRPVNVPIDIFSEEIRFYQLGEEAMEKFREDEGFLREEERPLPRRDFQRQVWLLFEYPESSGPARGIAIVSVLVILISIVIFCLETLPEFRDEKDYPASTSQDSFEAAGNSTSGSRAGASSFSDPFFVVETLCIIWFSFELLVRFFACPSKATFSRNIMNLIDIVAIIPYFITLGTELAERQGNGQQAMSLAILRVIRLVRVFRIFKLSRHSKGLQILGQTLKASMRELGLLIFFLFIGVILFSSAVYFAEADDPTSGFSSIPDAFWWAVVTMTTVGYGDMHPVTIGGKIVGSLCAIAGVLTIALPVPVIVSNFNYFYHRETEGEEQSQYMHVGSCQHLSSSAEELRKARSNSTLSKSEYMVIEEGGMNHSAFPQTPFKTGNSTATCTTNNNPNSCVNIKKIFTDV

| SMILES | sensitivity of channel to compound (HV1) | sensitivity of channel to compound (CaV2.2) | effect on pH 5.5-evoked mOtop3 currents (mouse Otop3 (mOtop3)) | sensitivity of channel to compound (KV1.3; vs 0.1% DMSO) | sensitivity of channel to compound (NaV1.2) | sensitivity of channel to compound (NaV1.4) | sensitivity of channel to compound (KV3.1) | sensitivity of channel to compound (NaV1.3) | sensitivity of channel to compound (PAC) | inhibition ratio (KV1.3) [%] | inhibition ratio (CaV2.2) [%] | inhibition ratio (NaV1.4) [%] | inhibition ratio (KV3.1) [%] |
| --- | --- | --- | --- | --- | --- | --- | --- | --- | --- | --- | --- | --- | --- |
| Cc1cc(NC(=O)c2ccc(Br)o2)ccc1NC(=O)c1ccco1 [B2FAMP, 5-Bromo-N-[4-(2-furoylamino)-3-methylphenyl]-2-furamide] | completely resistant | completely resistant | did not affect | completely resistant | completely resistant | completely resistant | completely resistant | completely resistant | completely resistant |  |  |  |  |
| CC(C)c1noc2ncc(C(=O)c3ccccc3O)cc12 [HIMOP, (2-hydroxyphenyl)-(3-propan-2-yl-5-isoxazolo[5,4-b]pyridinyl)methanone] | completely resistant | completely resistant | did not affect |  | completely resistant | completely resistant | completely resistant | completely resistant | completely resistant | 10.8 |  |  |  |
| Cc1ccc(C(=O)Nc2ccc3ccccc3c2)o1 [MFaN, 5-methyl-N-2-naphthyl-2-furamide] | completely resistant |  | did not affect |  | completely resistant |  |  | completely resistant | completely resistant | 15.9 | 7.9 | 7.0 | 15.2 |
